# High-throughput results as filed in PubChem BioAssay.
# Granule exo inh: lytic granule exocytosis inhibition; TALL-104 LAMP-1 surface exposure, flow cytometry; cells stimulated with thapsigargin and PMA; inhibition, % at 10 µM; 360,000 tested, 0.66% active;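 active = inhibition above about 55%, limit read from the data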
# T cell HTS: T cell immune modulation candidate | 330,000 tested, 0.068% active | 2C CD8+ T cell-vesicle binding, flow cytometry; hits give low values | AID 2052 | response (vesicle binding), % at 7 µM;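 active = response, share of CD8 T cells binding vesicles, and their 90th percentile fluorescence all below set limits, cut at about 80% in these data, passing the limit was not always enough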;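 note: values below 100% mean blocked vesicle binding to the CD8+ T cells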
#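 Material: murine 2C transgenic CD8+ T lymphocytes / Also added: QL9-peptide-loaded Drosophila micro-vesicles bearing Ld, ICAM-1 and B7-1 / Schedule: binding step 1.5 h, 37 °C, antibody labelling 20 min, ice / Signal: flow cytometry, PE anti-B7-1 (FL2) versus Alexa647 anti-CD8 (FL8), PFA-fixed / Evaluation: percent CD8+ FL2 mean versus row control / Benchmarks: naked versus QL9-loaded vesicles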
# rCAG RNA binder: binds r(CAG) RNA repeats; r(CAG) RNA repeat, TO-PRO-1 dye displacement fluorescence; 370,000 tested, 1.3% active; inhibition, % at 3 µM;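 active = inhibition above the plate cutoff, the mean of all test compounds on that plate plus 3 SD, cut at about 35% in these data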;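 note: 0% = DMSO alone and 100% = 100 µM mitoxantrone as full dye displacement; higher means more dye released from RNA so lower well fluorescence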
# Beta2AR agonist: activates human beta-2 adrenergic receptor causing internalization; 340,000 tested, 0.43% active; Am2.2-beta2AR cells, FAP receptor internalization, flow cytometry; P07550; AID 504454; response, % (test concentration not listed);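 active = response above a set limit, near 3 SD of response in nonfluorescent compounds, cut at about 42% in these data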
# Target sequence (P07550 whole entry, looked up): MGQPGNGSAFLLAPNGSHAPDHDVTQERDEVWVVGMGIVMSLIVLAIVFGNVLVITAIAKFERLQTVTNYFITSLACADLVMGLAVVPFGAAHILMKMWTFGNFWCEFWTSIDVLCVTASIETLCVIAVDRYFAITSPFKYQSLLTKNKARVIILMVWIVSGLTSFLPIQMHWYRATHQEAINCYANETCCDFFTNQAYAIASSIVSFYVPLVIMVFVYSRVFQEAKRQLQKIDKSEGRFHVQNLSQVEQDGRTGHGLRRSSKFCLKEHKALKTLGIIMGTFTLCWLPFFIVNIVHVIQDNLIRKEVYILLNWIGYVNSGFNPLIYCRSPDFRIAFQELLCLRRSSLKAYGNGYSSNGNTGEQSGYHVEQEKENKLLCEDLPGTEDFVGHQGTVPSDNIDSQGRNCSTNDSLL
# MPTP inh: permeability transition pore inhibition | inhibition, % at 10 µM | isolated mouse mitochondria, Ca2+ swelling absorbance, 30 min | 360,000 tested, 1.4% active;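 active = inhibition of 50% or more, scaled per plate between neutral and stimulator controls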;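 note: 0% = DMSO wells given calcium and 100% = 1 mM EGTA wells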
# V-ATPase pHluor: yeast V-ATPase proton transport regulation by pHLuorin | response, % at 10 µM | 350,000 tested, 0.37% active | S. cerevisiae, pHLuorin cytosolic pH fluorescence; in the data active = response mostly above about 7.3%, no sharp cut-off; inactive = mostly below about 5.4%; note: actives read high
# rCAG bind conf: r(CAG) RNA repeat binding, confirmation; 4,300 tested, 70% active; AID 652065; TO-PRO-1 dye displacement fluorescence; shares compounds with rCAG RNA binder; inhibition, % at 3 µM;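 active = inhibition above a per-plate cutoff, the mean inhibition of sample wells plus 3 SD, cut at about 35% in these data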;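 note: loss of TO-PRO-1 fluorescence as compound displaces dye from 1x1 AA loop RNA; 0% = DMSO only wells and 100% = 100 µM mitoxantrone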
# dCAG dye counter: counter-screen for rCAG RNA binders: DNA CAG dye complex inhibitors; shares compounds with rCAG RNA binder; d(CAG) DNA oligo TO-PRO-1 dye displacement, fluorescence; inhibition, % at 3 µM; 4,300 tested, 94% active; AID 652068;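 active = inhibition above its plate's cutoff, the mean test-well inhibition plus 3 SD, cut at about 4.8% in these data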;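 note: 0% = DNA dye mix with DMSO and 100% = 100 µM mitoxantrone; hits displace the dye from DNA and so lower well fluorescence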
# Numbers without * were called inactive; x = no result given. Hits are enriched below; roughly 3.8% of the tested compounds scored in any of these assays.
SMILES,Granule exo inh,T cell HTS,rCAG RNA binder,Beta2AR agonist,MPTP inh,V-ATPase pHluor,rCAG bind conf,dCAG dye counter
COc1ccc(-c2cc(NC(=O)Cc3c[nH]c4ccccc34)ccc2Nc2cccnc2)cc1F,x,x,13,x,x,x,x,x
COc1ccc2[nH]c3c(c2c1)CCN[C@]31C(=O)N(C)c2ccc(Br)cc21,x,x,3,x,x,x,x,x
CCC(NC(=O)CCc1c(C)c2cc3c(-c4ccccc4)coc3cc2oc1=O)C(=O)O (stereo not drawn),-9,204,37*,-1,0,0,42*,9.4*
CC(C)[C@@H]1NC(=O)[C@H]2C[C@@]3(c4ccccc4)c4ccccc4N[C@H]3N2C1=O,x,x,9,x,x,x,x,x
CCOC(=O)c1sc(NC(=O)CSc2nnc(Cc3ccccc3)o2)c(C#N)c1C,2,598,x,9,41,5,x,x
CN1CCN(C(=O)Nc2ccc([N+](=O)[O-])cc2)CC1,-1,36,-1,0,1,-1,x,x
CCOc1ccc(NS(=O)(=O)c2ccc(Cl)c(N=Nc3c(O)[nH]c(=S)[nH]c3=O)c2)cc1Br,-5,x,93*,x,3,1,93*,66*
CCn1c(=O)c(C(=O)NCCc2ccccc2)c(O)c2ccccc21,14,455,1,-58,4,-7,x,x
O=C(O)C/C(=C\c1cc2c(cc1Br)OCO2)c1nc2ccccc2s1,-6,474,35*,8,-1,4,36*,9.5*
O=C(CN1C(=O)S/C(=C\c2cccs2)C1=O)Nc1ccc(O)cc1C(=O)O,-8,421,68*,-11,-2,-6,49*,15*
c1ccc2c(c1)oc1c(Nc3ccc4c(c3)OCO4)ncnc12,2,172,7,11,8,0,x,x
Cc1noc(NS(=O)(=O)c2ccc(NC(=O)c3ccc(N(C)C)cc3)cc2)c1C,1,305,16,-7,-1,1,x,x
COc1cc([C@@H]2CC=C(C(=O)O)[C@H](c3cccc(Cl)c3)N2S(=O)(=O)c2ccc(C)cc2)cc(OC)c1OC,-3,441,45*,-3,21,1,45*,10*
COC(=O)C1=C(C)N(Cc2ccccc2C(F)(F)F)C(=NCc2ccccc2C(F)(F)F)NC1c1ccc(C(F)(F)F)cc1 (stereo not drawn),x,x,1,x,x,x,x,x
O=C(Nc1c(C(=O)O)[nH]c2ccccc12)c1cccc(C(F)(F)F)c1,5,130,39*,-6,2,4,21,3
O=C(CN1c2ccccc2Sc2ccccc21)NNC(=O)Nc1ccc(Cl)cc1,1,285,21,-5,38,-1,x,x
CCN(CCCNc1cc2c(c(N)c1S(=O)(=O)O)C(=O)c1ccccc1C2=O)c1ccccc1,-2,x,73*,x,4,1,81*,54*
CN(C)/C=C(/C#N)C(=O)c1cccc(Oc2ccc(C(C)(C)C)cc2)c1,1,228,50*,11,10,5,20,6.1*
O=C(N[C@H](Cc1ccccc1)C(=O)N1CCCN(Cc2ccccc2F)CC1)[C@H]1O[C@@H](n2ccc(=O)[nH]c2=O)[C@H](O)[C@@H]1O,x,x,1,x,x,x,x,x
O=C(Nc1ccccc1)Nc1nc2ncccn2c1-c1ccc(C(F)(F)F)cc1,x,x,4,x,x,x,x,x
O=[N+]([O-])c1ccccc1C(=Nc1ccccc1)c1c(O)cc(O)cc1O,5,x,45*,x,-1,-3,12,7.7*
N#Cc1sc2nccc(Nc3ccccc3)c2c1N,-3,103,38*,-7,26,-2,2,0
O=C1C=C(c2ccc(-c3ccccc3)cc2)C[C@@H](c2ccc(F)cc2)C1,-8,462,0,6,-1,-2,x,x
O=C(N/N=C/c1ccc(F)cc1)c1cc(-c2ccco2)nc2ccccc12,0,347,45*,-17,0,-7,47*,30*
O=C(O)c1cc([N+](=O)[O-])ccc1NCc1ccccc1,2,139,11,9,1,1,x,x
